Screens from PubChem.
SUMO Mot1 rescue: inhibitors of SUMOylation pathway: yeast Mot1-301 growth rescue; S. cerevisiae Mot1-301 growth rescue, ATP luminescence, 38.5C; percent above DMSO median, 100 means doubled; growth rescue, % at 18.8 µM; hit rate 1% among 320,000; AID 2716;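 active = every valid replicate shows activation above 250% relative to neutral control wells; inactive = the rest, any valid replicate at or below 250%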;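 note: OY570 slx delta 5 strain wells were the positive control but not used for scaling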
Cl transport mod: KCC2 (human) Cl- transport modulation; Q9H2X9; KCC2 cells, thallium flux FluoZin-2 fluorescence; B-score of Tl+ flux slope (higher = more flux/activation; lower = inhibition) at 10 µM; hit rate 2.2% among 190,000;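 active = thallium flux slope and its plate-corrected score both differing from the plate sample mean at a set confidence after two filtering rounds, in either direction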;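 note: slope of fluorescence scaled to starting intensity during 10 to 20 s after thallium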
Target sequence (Q9H2X9 whole entry, looked up): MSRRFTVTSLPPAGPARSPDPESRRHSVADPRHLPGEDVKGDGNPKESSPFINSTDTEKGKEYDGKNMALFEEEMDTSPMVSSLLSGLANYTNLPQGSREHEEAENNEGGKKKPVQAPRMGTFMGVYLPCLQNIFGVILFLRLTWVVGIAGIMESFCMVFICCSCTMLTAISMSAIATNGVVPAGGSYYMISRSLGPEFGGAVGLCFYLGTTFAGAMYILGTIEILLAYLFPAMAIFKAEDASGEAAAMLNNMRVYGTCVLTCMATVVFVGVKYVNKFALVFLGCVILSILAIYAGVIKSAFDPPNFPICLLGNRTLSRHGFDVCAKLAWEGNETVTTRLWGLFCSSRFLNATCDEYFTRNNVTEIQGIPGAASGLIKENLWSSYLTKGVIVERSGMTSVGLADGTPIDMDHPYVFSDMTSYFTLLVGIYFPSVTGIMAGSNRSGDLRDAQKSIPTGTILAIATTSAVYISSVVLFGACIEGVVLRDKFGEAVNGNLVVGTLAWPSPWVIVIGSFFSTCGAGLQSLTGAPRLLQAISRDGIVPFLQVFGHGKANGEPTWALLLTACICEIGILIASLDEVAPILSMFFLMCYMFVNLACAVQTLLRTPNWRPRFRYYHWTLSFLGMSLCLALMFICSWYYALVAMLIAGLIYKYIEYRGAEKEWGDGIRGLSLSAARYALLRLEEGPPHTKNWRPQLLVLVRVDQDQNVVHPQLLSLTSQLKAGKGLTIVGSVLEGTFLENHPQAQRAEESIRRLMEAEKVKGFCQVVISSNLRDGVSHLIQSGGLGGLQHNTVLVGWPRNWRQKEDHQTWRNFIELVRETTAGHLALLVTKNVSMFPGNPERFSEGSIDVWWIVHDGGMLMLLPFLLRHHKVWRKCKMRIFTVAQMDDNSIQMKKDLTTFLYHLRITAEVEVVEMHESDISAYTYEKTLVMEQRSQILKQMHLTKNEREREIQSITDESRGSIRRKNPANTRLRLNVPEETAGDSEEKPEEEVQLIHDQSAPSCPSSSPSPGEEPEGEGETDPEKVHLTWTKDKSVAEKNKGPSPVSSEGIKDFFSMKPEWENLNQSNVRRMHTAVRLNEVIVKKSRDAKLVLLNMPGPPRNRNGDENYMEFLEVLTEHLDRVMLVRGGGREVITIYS
hERG rescue: hERG (human) protection from proarrhythmic block | CHO-hERG, FluxOR thallium flux, dofetilide IC70 present | activation (rescue from dofetilide block), less the hit threshold, % at 10 µM | hit rate 0.51% among 310,000;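 active = activation above the mean of controls blocked by dofetilide plus 5 SD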;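 note: thallium influx through hERG after potassium depolarization seen as dye fluorescence rise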
AI-2 QS mod: modulates the Vibrio harveyi AI-2 quorum sensing system; hit rate 0.4% among 300,000; activity change, % at 7.5 µM; AID 2094; Vibrio harveyi JMH597 AI-2 luminescence/OD600 ratio, 9 h; stronger effect = lower value; strain lacks LuxN and CqsS sensors; 0 = neutral-control median; in the data active = activity change below about -75%, passing the limit was not always enough; inconclusive = no clear call, values can overlap the other calls;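 note: luminescence divided by OD600 gain over 9 h not by final OD600 alone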
KCNQ1 block: inhibitors of human KCNQ1 potassium channel. CHO-K1 KCNQ1, FluxOR thallium flux fluorescence; stronger effect = higher value. P51787. hit rate 1.3% among 310,000. B-score at 10 µM. AID 2642;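 active = compounds whose thallium flux B-score, printed positive for inhibition, exceeds three library SD while starting fluorescence stays within three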;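 note: channel opened by potassium depolarization with thallium stimulus after 20 min compound exposure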
KCNQ1 pot: potentiators or activators of human KCNQ1 potassium channel; CHO-K1 KCNQ1, thallium flux FluxOR fluorescence; stronger effect = higher value; B-score at 10 µM; hit rate 0.35% among 310,000; AID 2648;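 active = fluorescence ratio B-score, a plate-corrected score, at least three library SD, with initial intensity B-score within 5 SD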
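assay system = CHO-K1 cells stably expressing KCNQ1 | medium = assay buffer, equal DMSO in all wells | timing = 37 °C overnight plating, 90-min dark dye load, 20-min compound pretreatment | measured by = kinetic FluxOR thallium fluorescence, 10-s 1-Hz baseline, 110-s post-stimulus read | measure = fluorescence change relative to baseline, converted to B score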
KCC2 sec1: confirmation of human KCC2 transport modulators | shares compounds with Cl transport mod | HEK293-KCC2, thallium flux, FluoZin2 fluorescence; stronger effect = higher value | normalised thallium flux (F/F0 slope) at 10 µM | hit rate 15% among 3,700;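 active = thallium flux slope above the same plate's solvent-only control mean plus 3 SD; inconclusive = the two replicate wells disagree; inactive = no significant difference from solvent-only control wells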
KCC2 bumet counter: thallium flux despite bumetanide block in KCC2 cells, secondary assay 3 | HEK293-KCC2 + bumetanide/ouabain, thallium flux FluoZin2; stronger effect = higher value | normalized thallium flux at 10 µM | hit rate 49% among 3,700 | shares compounds with Cl transport mod;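 active = thallium entry rate above the same plate's blocked-transporter control wells by more than 3 SD; inconclusive = the two repeat wells disagree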;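 note: raw slope of fluorescence over initial fluorescence between 10 and 20 s after thallium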
KCC2 secondary2: confirmation of human KCC2 transport modulators; hit rate 23% among 3,700; HEK293-KCC2, thallium flux FluoZin2 fluorescence; actives lie on both sides; F/F0 rise rate, 10–20 s post-thallium; shares compounds with Cl transport mod; normalized thallium flux at 10 µM; AID 1715;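 active = thallium flux slope more than 3 SD above or below the plate's solvent-only control mean, mostly below; inconclusive = the two repeat wells disagreed; inactive = no significant shift from solvent-only controls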;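 note: raw slope with 0.1% DMSO as baseline and bumetanide as block control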
HEK counter1: counter-screen for KCC2 modulators: effect in parental HEK293 cells; shares compounds with Cl transport mod; thallium flux FluoZin2, ouabain; baseline-ratio fluorescence slope, 10–20 s after thallium; thallium flux rate (normalised fluorescence) at 10 µM; hit rate 46% among 3,700;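 active = thallium flux rate significantly above the same plate's solvent-only control wells, beyond their mean plus 3 SD; inconclusive = the two replicate wells gave conflicting results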
KCC2 ouabain: modulates human KCC2 on retest with ouabain | hit rate 48% among 3,700 | HEK293-KCC2, thallium flux FluoZin2 fluorescence; bidirectional: low = inhibitor, high = activator | raw Tl+ flux slope (below DMSO = inhibition, above = activation) at 10 µM | shares compounds with Cl transport mod;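 active = thallium flux slope beyond 3 SD from same-plate DMSO control mean in most replicates, usually higher, sometimes lower; inconclusive = repeat tests gave conflicting results; inactive = no significant difference from controls in most replicates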;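 note: slope of initial-normalized fluorescence between seconds 10 and 20 after thallium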
HEK counter2: acts in parental HEK cells, second KCC2 counter-screen; shares compounds with Cl transport mod; HEK293 parental, thallium flux FluoZin-2 fluorescence slope; thallium flux slope at 10 µM; hit rate 33% among 3,700; AID 1718;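 active = thallium flux slope above the same plate's solvent-control mean plus 3 SD in both duplicate wells; inconclusive = duplicate wells that disagreed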;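 note: run without ouabain in cells lacking the KCC2 cotransporter; slope of fluorescence scaled to its starting value between 10 and 20 s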
Numbers without * were called inactive; i = inactive; ? = inconclusive; . = no result given; ! = not active in a repeat. Compounds with a hit are over-represented: about 4.2% of the library has one in this group of screens.

SMILES	SUMO Mot1 rescue	Cl transport mod	hERG rescue	AI-2 QS mod	KCNQ1 block	KCNQ1 pot	KCC2 sec1	KCC2 bumet counter	KCC2 secondary2	HEK counter1	KCC2 ouabain	HEK counter2
CCc1ccc2oc(=O)cc(CN3CCCCC3)c2c1	6	.	-1	4	i	i	.	.	.	.	.	.
CCOC(=O)CNC(=O)CSc1nc2sc(C)c(C)c2c(=O)n1C	2	.	-8	22	i	i	0.0064	0.019*	0.037	0.017*	0.027*	0.021*
O=C(COC(=O)Cc1ccc(Cl)cc1)NCc1cccs1	3	.	.	.	.	.	.	.	.	.	.	.
CC(=O)Oc1cc2c(cc1Cl)C(c1cccs1)CC1(CC(C)(C)NC(=S)N1)O2 (configuration not stated)	1	-0.64	-9	12	i	i	.	.	.	.	.	.
O=c1c2ccccc2[nH]c(=S)n1CCC1=CCCCC1	-15	38*	11*	19	i	26*	?	0.082*	0.048*	0.032*	0.043*	0.026*
C=C(C)CNC(=S)N/N=C/c1c(F)cccc1F	1	16*	-15	6	i	i	0.02*	0.048*	?	0.023*	0.03*	0.025*
FC(F)(F)c1ccc(Cl)c(-n2c(-c3cc(C4CC4)[nH]n3)n[nH]c2=S)c1	225	4.1*	-2	5	i	i	0.011	0.016*	0.035	?	?	0.012
S=c1[nH]nc(-c2ccccc2)n1/N=C/c1ccc(-c2ccccc2Cl)o1	-10	6.8*	4	6	i	8*	0.008	0.014*	?	0.02*	0.027*	0.018*
Nn1c(=S)[nH]c2sc3c(c2c1=O)CCCC3	24	.	-3	-6	i	i	.	.	.	.	.	.
CC(OC(=O)c1ccccc1NCc1ccco1)C(=O)Nc1ncc(Cl)cc1Cl (configuration not stated)	8	-3*	-8	10	i	i	0.0089	0.0058	0.03	0.0064	?	?
C/C(=N\NC(=O)c1cccc([N+](=O)[O-])c1)c1cccs1	-8	3.8*	-7	-4	i	i	0.011	0.023*	0.034	0.017*	?	?
COc1ccc(OC)c(CN2CCN(C(=O)c3ccc(S(=O)(=O)Nc4ccccc4F)cc3)CC2)c1	66	.	.	.	.	.	.	.	.	.	.	.
Cc1cc(C)c(S(=O)(=O)N2CCOC2CNC(=O)C(=O)NCCCN2CCOCC2)c(C)c1 (configuration not stated)	-1	.	-2	15	i	i	.	.	.	.	.	.
CN1CCC(OC(c2ccccc2)c2ccccc2)CC1	321*!	4.7*	-4	22	i	i	0.0099	0.0069	0.03	?	0.022	0.0097
Cc1nc(CNC(=O)c2cc(COc3ccc(F)cc3Cl)on2)cs1	71	-4.6*	-7	15	i	i	0.0065	0.0064	0.033	0.0043	0.015*	0.011
COc1ccc(N(CC(=O)Nc2cc([N+](=O)[O-])ccc2C)S(C)(=O)=O)cc1OC	26	0.74	-9	-16	i	i	.	.	.	.	.	.
CCOCCCNC(=O)c1c[nH]c2ccc(OCC)cc2c1=O	-6	-0.29	-5	1	i	i	.	.	.	.	.	.
O=C1C[C@H]2[C@H](CO)[C@@H](OC(=O)c3ccc(-c4ccccc4)cc3)C[C@H]2O1	2	-3.4	-5	15	i	i	.	.	.	.	.	.
CC(Sc1nnnn1-c1ccccc1)C(=O)Nc1ccc(Cl)cn1 (configuration not stated)	-15	-4.4*	-10	31	i	i	0.0073	0.0043	0.026*	0.006*	0.015*	?
N=C(CC1CC(=O)NC(=O)C1)C1=C(O)CCCC1=O	21	0.77	0	13	i	i	.	.	.	.	.	.
CCc1nc(N)c(C#N)c(-c2ccc(O)c(OC)c2)c1C	3	-2.9	-11	0	i	i	.	.	.	.	.	.
CCOC(=O)c1cc(NC(=O)c2c(C)noc2C)cc(C(=O)OCC)c1	2	-4	-7	-1	i	i	.	.	.	.	.	.
Cc1ccc(C(=O)O)cc1NC(=O)c1ccc2c(c1)C(=O)N(c1ccc([N+](=O)[O-])cc1)C2=O	-8	.	0	46	i	i	.	.	.	.	.	.
CCOc1ccc2nc(SC3CC(=O)N(c4ccccc4)C3=O)sc2c1 (configuration not stated)	32	1.2	-8	-2	i	i	.	.	.	.	.	.
COc1ccc(-n2nnc3c(SCC(=O)N4CCCc5ccccc54)ncnc32)cc1	187	.	-10	17	i	i	.	.	.	.	.	.
SMILES	SUMO Mot1 rescue	Cl transport mod	hERG rescue	AI-2 QS mod	KCNQ1 block	KCNQ1 pot	KCC2 sec1	KCC2 bumet counter	KCC2 secondary2	HEK counter1	KCC2 ouabain	HEK counter2
Cn1c(CNc2nc3ccccc3n2C)nc2ccccc21	-8	1.1	-14	26	i	i	.	.	.	.	.	.
N#Cc1c(N)c(C#N)c(-c2ccc3c(c2)OCO3)c2c1CCCC2	24	.	-8	23	i	i	.	.	.	.	.	.
Cc1ccc(C(=O)Nc2nc(=O)n(C(=O)c3ccccc3Cl)s2)cc1	.	-7.2*	.	13	.	.	0.0061	?	0.024*	0.0063	0.012*	0.0089
Cc1cc(C(=O)CSc2nc(N)cc(=O)[nH]2)c(C)n1CCc1ccc(F)cc1	11	-4.2*	-8	9	i	i	0.0092	0.0051	0.033	0.0074	0.018	0.011
CCOc1ccc(N2C(=O)CS/C2=N/NC(=O)COc2ccc3ccccc3c2)cc1	-5	-5*	-11	14	i	i	0.0087	0.006	0.029*	0.0045	0.016*	0.011
COCC1CCN(C(=O)c2cc(COc3ccc(-n4cncn4)cc3)on2)C1 (configuration not stated)	3	.	-14	34	i	i	.	.	.	.	.	.
